This is a sample that favours compounds with a hit; in the whole collection about 3.5% have one here.
RGS4 act: RGS4 potentiation or activation; B-score at 10 µM; 310,000 tested, 0.92% active; AID 463111; HEK293 M3R/inducible RGS4, carbachol calcium flux Fluo4; hits give low values;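 active = B-score of the integrated calcium signal more than 4 SD below the library mean, with starting fluorescence not abnormally high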;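 note: negative B-score means reduced calcium response which marks RGS4 activation or potentiation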
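System – HEK293 FlpIn-TREx cells, stable M3R, doxycycline-inducible RGS4 · Reagent – ECmax carbachol challenge · Times – compound preincubation 20 min at room temperature before agonist · Technique – Fluo4 fluorescence kinetic imaging of calcium · Measure – B score of integrated Fluo4 ratio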
RGS4 inh: inhibitors of human RGS4; P49798; HEK293 M3R/RGS4 inducible, Fluo-4 calcium flux; hits give high values; triggered by carbachol at its EC20; B-score at 10 µM; 310,000 tested, 0.45% active; AID 463165;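 active = B-score, a plate-corrected calcium signal, over three deviations above library mean, with baseline fluorescence within five deviations of library mean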;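 note: RGS4 expression induced by doxycycline in cells with stable M3 receptor; B-score is computed from the integrated fluorescence ratio over baseline after carbachol; higher B-score means a larger calcium signal and so more RGS4 inhibition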
Target sequence (P49798 whole entry, looked up): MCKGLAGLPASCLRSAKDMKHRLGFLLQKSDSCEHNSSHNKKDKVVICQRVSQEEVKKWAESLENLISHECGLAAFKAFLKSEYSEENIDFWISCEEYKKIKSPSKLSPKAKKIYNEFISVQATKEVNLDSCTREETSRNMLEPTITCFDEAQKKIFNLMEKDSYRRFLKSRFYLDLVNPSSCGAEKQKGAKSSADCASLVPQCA
MrgX1 antagonist: human MrgX1 receptor antagonism, primary screen | Q96LB2 | MRGX1-HEK293 calcium flux, Fluo-4, BAM8-22 antagonism; hits give low values | B-score at 10 µM | 310,000 tested, 1.3% active;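 active = calcium-response B-score plate-corrected more than 3 library SD below zero, starting fluorescence within 5 deviations, no agonist response on first addition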;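 note: peak minus trough fluorescence over baseline after final BAM8-22 challenge near maximal dose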
Target sequence (Q96LB2 whole entry, looked up): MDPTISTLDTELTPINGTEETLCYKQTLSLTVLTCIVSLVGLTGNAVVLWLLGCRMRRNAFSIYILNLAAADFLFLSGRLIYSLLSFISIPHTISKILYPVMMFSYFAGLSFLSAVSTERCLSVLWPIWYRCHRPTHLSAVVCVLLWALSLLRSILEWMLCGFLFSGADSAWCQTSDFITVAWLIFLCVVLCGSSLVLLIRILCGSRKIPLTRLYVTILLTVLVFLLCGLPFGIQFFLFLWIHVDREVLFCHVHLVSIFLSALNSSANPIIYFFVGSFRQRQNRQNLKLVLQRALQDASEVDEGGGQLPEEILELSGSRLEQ
MrgX1 agonist: agonists of human MrgX1 receptor; Q96LB2; MrgX1-HEK293 cells, Fluo-4 calcium fluorescence, agonist mode; hits give high values; B-score at 10 µM; 310,000 tested, 0.44% active; AID 588627;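 active = calcium response B-score plate-corrected fluorescence ratio at least 3 library SD, with starting fluorescence B-score inside 5 SD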
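Test system: Stable human MrgX1 HEK293 cell line | Schedule: Overnight plating before 1 h dye loading | Read-out basis: Baseline-normalised fluorescence change ratio, B-scored | Detection: Kinetic calcium dye fluorescence, Fluo-4 NW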
MrgX1 allo act: human MrgX1 positive allosteric modulation, primary screen; Q96LB2; B-score at 10 µM; 310,000 tested, 0.63% active; MrgX1-HEK293, Fluo-4 calcium flux, FDSS; hits give high values;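 active = plate-corrected calcium response at least 3 library SD above typical, normal starting fluorescence, not activating the receptor alone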;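 note: compound read alongside a low EC10 to EC30 dose of BAM8-22 agonist; peak minus trough fluorescence over baseline measured at the second addition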
RGS4 block valid: RGS4 inhibitor validation. shares compounds with RGS4 inh. HEK293 M3R/RGS4, carbachol calcium Fluo-4 fluorescence; carbachol added at its EC20; 0 = buffer wells, 100 = carbachol control. calcium response, % at 10 µM. 1,700 tested, 65% active;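 active = duplicate-averaged calcium response above the buffer-only control mean plus 5 SD of those controls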;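 note: integrated fluorescence ratio F max minus min over baseline F0; higher response in RGS4-induced cells means RGS4 inhibition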
M3R Ca ctr: checks RGS4 inhibitor effects in non-induced HEK293 M3R cells. shares compounds with RGS4 inh. carbachol calcium Fluo-4; submaximal (EC20) carbachol stimulus; buffer wells 0%, carbachol control wells 100%. activity (percent), % at 10 µM. 1,900 tested, 20% active; call rule not given here;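 note: RGS4 induction absent so cells express M3R without RGS4; higher means more calcium signal and flags a non-specific hit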
M3R basal Ca ctr: signal in non-induced cells without carbachol, RGS4 inhibitor counter-screen; calcium response (agonist-mode artifact), % at 10 µM; AID 493001; HEK293 M3R/RGS4 non-induced, Fluo-4 calcium, no carbachol; normalised: buffer wells 0%, carbachol wells 100%; 1,900 tested, 22% active; shares compounds with RGS4 inh;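 active = duplicate-averaged calcium rise in uninduced cells above buffer wells' mean plus 5 SD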
The depositor's hits bear a star.

CN(C)/N=C/C=C1\CCC/C(=C\c2ccc(F)c(F)c2)C1=O was read as RGS4 act inactive, RGS4 inh 23*, MrgX1 antagonist inactive, MrgX1 agonist inactive, MrgX1 allo act inactive, RGS4 block valid 8.5%*, M3R Ca ctr inactive and M3R basal Ca ctr inactive.
`COC(=O)/C(=C/Nc1ccccc1)[N+](=O)[O-]` gave RGS4 act inactive, RGS4 inh inactive, MrgX1 antagonist inactive, MrgX1 agonist inactive and MrgX1 allo act inactive.
Screening Cc1ccc(/C=C/C(=O)N2CCN(c3ncccn3)CC2)o1 returned RGS4 act inactive, RGS4 inh 13.9*, MrgX1 antagonist inactive, MrgX1 agonist inactive, MrgX1 allo act inactive, RGS4 block valid 17.0%*, M3R Ca ctr inactive and M3R basal Ca ctr inactive.
For CCOC(=O)N1CCN(C(=O)CN(C)S(=O)(=O)c2ccc(OCC)cc2)CC1 the results were RGS4 act inactive, RGS4 inh inactive, MrgX1 antagonist inactive, MrgX1 agonist inactive and MrgX1 allo act inactive.
`Cc1ccc(OCC(=O)NNC(=O)c2ccco2)c(C)c1` gave RGS4 act inactive, RGS4 inh 29.7*, MrgX1 antagonist inactive, MrgX1 agonist inactive, MrgX1 allo act inactive, RGS4 block valid inactive, M3R Ca ctr inactive and M3R basal Ca ctr inactive.
`O=C(NNC(=O)C1CCCN(S(=O)(=O)c2cccc(F)c2)C1)C1CC1` (configuration not stated) gave RGS4 act inactive, RGS4 inh inactive, MrgX1 antagonist inactive, MrgX1 agonist inactive and MrgX1 allo act inactive.
`O=C(CCN1CCN(c2ccccc2)CC1)c1ccc(Cl)cc1` gave RGS4 act inactive, RGS4 inh 23.9*, MrgX1 antagonist inactive, MrgX1 agonist inactive, MrgX1 allo act inactive, RGS4 block valid inactive, M3R Ca ctr 35.0%* and M3R basal Ca ctr 19.5%*.
`CC1(C)CC(=O)C(C(C#Cc2ccccc2)C2=C(O)CC(C)(C)CC2=O)=C(O)C1` gave RGS4 act inactive, RGS4 inh 8*, MrgX1 antagonist inactive, MrgX1 agonist inactive, MrgX1 allo act inactive, RGS4 block valid 44.5%*, M3R Ca ctr inactive and M3R basal Ca ctr 22.0%*.
Screening CC1CCN(S(=O)(=O)c2cccc(C(=O)Nc3ccccc3)c2)CC1 returned RGS4 act inactive, RGS4 inh inactive, MrgX1 antagonist inactive, MrgX1 agonist inactive and MrgX1 allo act inactive.
CCN(CC(=O)Nc1cc(Cl)ccc1C)C(=O)CCS(=O)(=O)c1ccc(C)cc1 was read as RGS4 act inactive, RGS4 inh inactive, MrgX1 antagonist inactive, MrgX1 agonist inactive and MrgX1 allo act inactive.
For Cc1ccc(S(=O)(=O)N(C)c2ccccc2C(=O)Nc2c(F)cccc2F)cc1 the results were RGS4 act inactive, RGS4 inh inactive, MrgX1 antagonist inactive, MrgX1 agonist inactive and MrgX1 allo act inactive.
CCc1c(O)nc(SCC(=O)Nc2nc3ccccc3s2)n(C2CCCCC2)c1=O was read as RGS4 act inactive, RGS4 inh 5.83*, MrgX1 antagonist inactive, MrgX1 agonist inactive, MrgX1 allo act inactive, RGS4 block valid 37.0%*, M3R Ca ctr inactive and M3R basal Ca ctr inactive.
CCc1c(C)sc(NC(=O)Cc2ccccc2C)c1C(=O)N1CCOCC1 was read as RGS4 act inactive, RGS4 inh inactive, MrgX1 antagonist inactive, MrgX1 agonist inactive and MrgX1 allo act inactive.
`O=C(NC1CCCCC1)C(c1cccnc1)N(C(=O)c1csnn1)c1ccccc1` (configuration not stated) gave RGS4 act inactive, RGS4 inh inactive, MrgX1 antagonist inactive, MrgX1 agonist inactive and MrgX1 allo act inactive.
Screening Cc1noc(/C=C/c2cccnc2)c1[N+](=O)[O-] returned RGS4 act inactive, RGS4 inh 5.7*, MrgX1 antagonist inactive, MrgX1 agonist inactive, MrgX1 allo act inactive, RGS4 block valid 18.5%*, M3R Ca ctr inactive and M3R basal Ca ctr inactive.
`N#Cc1c(N2C(=O)Nc3ccccc3N2O)sc2c1CCCCCC2` gave RGS4 act inactive, RGS4 inh 5.24*, MrgX1 antagonist inactive, MrgX1 agonist inactive, MrgX1 allo act inactive, RGS4 block valid 15.5%*, M3R Ca ctr 41.5%* and M3R basal Ca ctr inactive.
Screening CCN(CC)S(=O)(=O)c1cccc(NC(=O)CN2C(=O)c3ccc([N+](=O)[O-])cc3C2=O)c1 returned RGS4 act inactive, RGS4 inh inactive, MrgX1 antagonist inactive, MrgX1 agonist inactive and MrgX1 allo act inactive.
CCn1c(C)cs/c1=N\S(=O)(=O)c1ccccc1 was read as RGS4 act inactive, RGS4 inh inactive, MrgX1 antagonist inactive, MrgX1 agonist inactive and MrgX1 allo act inactive.
`NS(=O)(=O)c1ccc2nc(NC(=O)Nc3ccc(F)cc3)sc2c1` gave RGS4 act inactive, RGS4 inh inactive, MrgX1 antagonist inactive, MrgX1 agonist inactive and MrgX1 allo act inactive.
CS(=O)(=O)c1ccc(C(=O)NCCN2C(=O)S/C(=C\c3cccnc3)C2=O)cc1[N+](=O)[O-] was read as RGS4 act inactive, RGS4 inh 5.72*, MrgX1 antagonist inactive, MrgX1 agonist inactive, MrgX1 allo act inactive, RGS4 block valid 22.5%*, M3R Ca ctr inactive and M3R basal Ca ctr inactive.
Screening O=C(CCNC(=O)c1ccc(Cl)cc1)Nc1ccccc1N1CCCC1 returned RGS4 act inactive, RGS4 inh inactive, MrgX1 antagonist inactive, MrgX1 agonist inactive and MrgX1 allo act inactive.
`Nc1nc2ccccc2n1CCOc1ccc(Br)cc1` gave RGS4 act inactive, RGS4 inh inactive, MrgX1 antagonist inactive, MrgX1 agonist inactive and MrgX1 allo act inactive.
COc1ccc2c(c1)C(=NNc1ccc(C(=O)O)cc1)c1cc(OC)ccc1-2 was read as RGS4 act inactive, RGS4 inh 6.69*, MrgX1 antagonist inactive, MrgX1 agonist inactive, MrgX1 allo act inactive, RGS4 block valid 22.5%*, M3R Ca ctr inactive and M3R basal Ca ctr inactive.

Screening results: PubChem, Johns Hopkins Ion Channel Center
